# Active and inactive are the calls of the source. The rule behind the calls is not given here.
# Experiments:
# Staphylococcus aureus [1] = test: Antibacterial activity against Staphylococcus aureus ML145 ug/ml after 24 hrs by agar dilution method; assay type: functional; details: ML145, 24 h
# Method in brief: (§1)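 Agar dilution MIC. Compound dissolved in sterile 0.2% DMSO, diluted in distilled water and mixed into molten nutrient agar (pH 7.2–7.4) at 5, 10, 25, 50; plate with 0.2% DMSO as control. Gram-positives grown 18 h in nutrient broth, Gram-negatives in peptone water. Stationary-phase suspension set to 0.5 McFarland, diluted 1:100, spot-inoculated at about 10^5 CFU per loopful. Plates held 24 h at 37 °C (up to 72 h if needed). MIC is the lowest level with no growth.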
# Leishmania donovani [2] = test: Antileishmanial activity against Leishmania donovani MHOM/IN/1983/AG83 amastigotes by Giemsa staining; assay type: functional, organism-based
# Method in brief: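 Peritoneal macrophages from thioglycolate-elicited exudate (~2×10^6/ml), adhered overnight on coverslips in RPMI-1640 + 10% FBS at 37 °C, 5% CO2. Infected 6 h with stationary-phase AG83 promastigotes (2×10^7/ml), washed, then exposed 24 h to 0.5, 1, 3, 5, 10 compound. Methanol-fixed, Giemsa-stained; amastigotes per 200 macrophages counted against untreated controls.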
# Leishmania donovani [3] = test: Antileishmanial activity against Leishmania donovani MHOM/IN/1983/AG83 promastigotes infected BALB/c mouse assessed as reduction in spleen parasite burden at 5.5 mg/kg, ip administered two times per week for 4 weeks relative to control; assay type: functional; design: scale not given: the % may be the effect or the level left; details: route intraperitoneal
# Method in brief: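 BALB/c mice (4-6 weeks) were infected iv with 2 × 10^7 freshly transformed promastigotes. One month later, groups were dosed ip in 0.2% Tween 80 in PBS (0.02 M), twice weekly for one month (8 doses); controls got vehicle only. Mice were killed one month post-treatment and spleen and liver were weighed. Parasite load came from Giemsa impression smears as organ weight (mg) × amastigotes per cell nucleus × 2 × 10^5. Values are mean ± S.E. of 5 mice; unpaired t-test.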
# Escherichia coli [4] = test: Antibacterial activity against Escherichia coli ATCC 25938 after 24 hrs by agar dilution method; assay type: functional; details: ATCC 25938, 24 h; method in brief: as §1
# Escherichia coli [5] = test: Antibacterial activity against Escherichia coli ATCC 25938 at 5 ug/ml after 24 hrs by agar dilution method; assay type: functional, organism-based; method in brief: as §1
# Pseudomonas aeruginosa [6] = test: Antibacterial activity against Pseudomonas aeruginosa ATCC 27853 at 10 ug/ml after 24 hrs by agar dilution method; assay type: functional, organism-based; method in brief: as §1
# Shigella dysenteriae [7] = test: Antibacterial activity against Shigella dysenteriae 7 NCTC 519/66 at 25 ug/ml after 24 hrs by agar dilution method; assay type: functional; details: 7 NCTC 519/66, 24 h
# Leishmania donovani [8] = test: Antileishmanial activity against Leishmania donovani MHOM/IN/1983/AG83 promastigotes assessed as induction of vacuolization at 2 ug/ml after 2 hrs by transmission electron microscopy; assay type: functional, organism-based
# Method in brief: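 Log-phase promastigotes, grown at 22 °C in M199 with 10% FBS, were exposed for 2 h to the compound; controls received 0.1% DMSO alone. Cells were then sectioned, stained on copper grids with uranyl acetate and lead acetate for 10-15 min each, and examined by TEM for ultrastructural changes.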
# Pseudomonas aeruginosa [9] = test: Antibacterial activity against Pseudomonas aeruginosa ATCC 27853 at 25 ug/ml after 24 hrs by agar dilution method; assay type: functional; details: ATCC 27853, 24 h; method in brief: as §1
# Leishmania donovani [10] = test: Antileishmanial activity against Leishmania donovani MHOM/IN/1983/AG83 promastigotes assessed as induction of kinetoplast enlargement at 11.5 ug/ml after 2 hrs by transmission electron microscopy; assay type: functional, organism-based
# Pseudomonas aeruginosa [11] = test: Antibacterial activity against Pseudomonas aeruginosa ATCC 27853 at 50 ug/ml after 24 hrs by agar dilution method; assay type: functional; details: ATCC 27853, 24 h; method in brief: as §1
# Vibrio cholerae [12] = test: Antibacterial activity against Vibrio cholerae 582 at 10 ug/ml after 24 hrs by agar dilution method; assay type: functional; details: Vibrio cholerae, 582, 24 h
# Shigella dysenteriae [13] = test: Antibacterial activity against Shigella dysenteriae 6 NCTC 100/54 at 10 ug/ml after 24 hrs by agar dilution method; assay type: functional, organism-based
# Shigella dysenteriae [14] = test: Antibacterial activity against Shigella dysenteriae 6 NCTC 100/54 after 24 hrs by agar dilution method; assay type: functional; details: 6 NCTC 100/54, 24 h
# Proteus mirabilis [15] = test: Antibacterial activity against Proteus mirabilis 175 at 50 ug/ml after 24 hrs by agar dilution method; assay type: functional; details: Proteus mirabilis, 175, 24 h; method in brief: as §1
# Bacillus licheniformis [16] = test: Antibacterial activity against […] Bacillus licheniformis NCTC 10341 at 10 ug/ml after 24 hrs by agar dilution method; assay type: functional, organism-based; method in brief: as §1
# Staphylococcus aureus [17] = test: Antibacterial activity against Staphylococcus aureus ML6 at 25 ug/ml after 24 hrs by agar dilution method; assay type: functional; details: ML6, 24 h; method in brief: as §1
# Mus musculus [18] = test: Toxicity in BALB/c mouse assessed as effect on serum glutamate oxaloacetate transaminase levels at 12.5 mg/kg, ip administered two times per week for 4 weeks; assay type: organism-based; design: dose 12.5 mg/kg, route intraperitoneal; details: in vivo, 672 h
# Method in brief: (§2)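 Normal BALB/c mice were dosed ip twice per week for 4 weeks. Blood was collected one month after treatment, and serum SGPT and SGOT (IU/l) and blood urea (mg/dl) were measured with commercial kits and compared with untreated normal mice.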
# Bacillus licheniformis [19] = test: Antibacterial activity against […] Bacillus licheniformis NCTC 10341 at 25 ug/ml after 24 hrs by agar dilution method; assay type: functional, organism-based; method in brief: as §1
# Proteus mirabilis [20] = test: Antibacterial activity against Proteus mirabilis 7 at 5 ug/ml after 24 hrs by agar dilution method; assay type: functional, organism-based; method in brief: as §1
# Salmonella typhimurium [21] = test: Antibacterial activity against Salmonella Typhimurium NCTC 74 at 5 ug/ml after 24 hrs by agar dilution method; assay type: functional, organism-based; details: Salmonella enterica subsp. enterica serovar Typhimurium; method in brief: as §1
# Shigella dysenteriae [22] = test: Antibacterial activity against Shigella dysenteriae 7 NCTC 519/66 at 5 ug/ml after 24 hrs by agar dilution method; assay type: functional, organism-based
# Mus musculus [23] = test: Toxicity in BALB/c mouse assessed as effect on serum glutamate pyruvate transaminase levels at 12.5 mg/kg, ip administered two times per week for 4 weeks; assay type: organism-based; design: dose 12.5 mg/kg, route intraperitoneal; details: in vivo, 672 h; method in brief: as §2
# Vibrio cholerae [24] = test: Antibacterial activity against Vibrio cholerae 582 at 50 ug/ml after 24 hrs by agar dilution method; assay type: functional; details: Vibrio cholerae, 582, 24 h
# Proteus mirabilis [25] = test: Antibacterial activity against Proteus mirabilis 175 at 25 ug/ml after 24 hrs by agar dilution method; assay type: functional, organism-based; method in brief: as §1
# Vibrio cholerae [26] = test: Antibacterial activity against Vibrio cholerae 569B at 25 ug/ml after 24 hrs by agar dilution method; assay type: functional
# Salmonella typhimurium [27] = test: Antibacterial activity against Salmonella Typhimurium NCTC 74 after 24 hrs by agar dilution method; assay type: functional, Salmonella enterica subsp. enterica serovar Typhimurium; details: Salmonella enterica, NCTC 74, 24 h; method in brief: as §1
# Bacillus licheniformis [28] = test: Antibacterial activity against […] Bacillus licheniformis NCTC 10341 at 5 ug/ml after 24 hrs by agar dilution method; assay type: functional, organism-based; method in brief: as §1
# Proteus mirabilis [29] = test: Antibacterial activity against Proteus mirabilis 175 at 5 ug/ml after 24 hrs by agar dilution method; assay type: functional, organism-based; method in brief: as §1
# Staphylococcus aureus [30] = test: Antibacterial activity against Staphylococcus aureus ML6 at 5 ug/ml after 24 hrs by agar dilution method; assay type: functional, organism-based; method in brief: as §1
# Escherichia coli [31] = test: Antibacterial activity against Escherichia coli K-12 Row at 5 ug/ml after 24 hrs by agar dilution method; assay type: functional, organism-based; method in brief: as §1
# Escherichia coli [32] = test: Antibacterial activity against Escherichia coli K-12 Row at 50 ug/ml after 24 hrs by agar dilution method; assay type: functional; method in brief: as §1
# Escherichia coli [33] = test: Antibacterial activity against Escherichia coli K-12 Row after 24 hrs by agar dilution method; assay type: functional; method in brief: as §1
# Vibrio cholerae [34] = test: Antibacterial activity against Vibrio cholerae 569B at 5 ug/ml after 24 hrs by agar dilution method; assay type: functional, organism-based
compound,measurement,setting,value
Clc1ccc(OCOc2ccc(Cl)c3cccnc23)c2ncccc12,MIC,Staphylococcus aureus [1],5 µg/mL
same,IC50,Leishmania donovani [2],2.1 µg/mL
same,Activity,Leishmania donovani [3],75%
same,MIC,Escherichia coli [4],50 µg/mL
same,Activity,Escherichia coli [5],inactive
same,Activity,Pseudomonas aeruginosa [6],inactive
same,inhibition at 25 µg/mL,Shigella dysenteriae [7],100%
same,Activity,Leishmania donovani [8],Active
same,inhibition at 25 µg/mL,Pseudomonas aeruginosa [9],100%
same,Activity,Leishmania donovani [10],Active
same,inhibition at 50 µg/mL,Pseudomonas aeruginosa [11],100%
same,inhibition at 10 µg/mL,Vibrio cholerae [12],100%
same,Activity,Shigella dysenteriae [13],inactive
same,MIC,Shigella dysenteriae [14],50 µg/mL
same,inhibition at 50 µg/mL,Proteus mirabilis [15],100%
same,Activity,Bacillus licheniformis [16],inactive
same,inhibition at 25 µg/mL,Staphylococcus aureus [17],100%
same,Activity,Mus musculus [18],Non-toxic
same,Activity,Bacillus licheniformis [19],inactive
same,Activity,Proteus mirabilis [20],inactive
same,Activity,Salmonella typhimurium [21],inactive
same,Activity,Shigella dysenteriae [22],inactive
same,Activity,Mus musculus [23],Non-toxic
same,inhibition at 50 µg/mL,Vibrio cholerae [24],100%
same,Activity,Proteus mirabilis [25],inactive
same,inhibition at 25 µg/mL,Vibrio cholerae [26],100%
same,MIC,Salmonella typhimurium [27],50 µg/mL
same,Activity,Bacillus licheniformis [28],inactive
same,Activity,Proteus mirabilis [29],inactive
same,Activity,Staphylococcus aureus [30],inactive
same,Activity,Escherichia coli [31],inactive
same,inhibition at 50 µg/mL,Escherichia coli [32],100%
same,MIC,Escherichia coli [33],50 µg/mL
same,Activity,Vibrio cholerae [34],inactive

# Reference: ChEMBL document CHEMBL1153864, “Phase transfer catalyzed synthesis of bis-quinolines: antileishmanial activity in experimental visceral leishmaniasis and in vitro antibacterial evaluation” (Eur J Med Chem, 2009)
